Measurements as given in ChEMBL document CHEMBL1629636, “In vitro susceptibility of Borrelia spielmanii to antimicrobial agents commonly used for treatment of Lyme disease” (2009).
≈ marks a conversion by molar mass, not a printed value.

Columns and labels:
Assay type in all cases: functional
Borrelia burgdorferi = experiment: Antimicrobial activity against Borrelia burgdorferi isolate LW2 after 72 hrs by colorimetric assay; conditions: Borreliella burgdorferi, isolate LW2, 72 h
Outline: (§1)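 Tested in microtiter trays preloaded with lyophilized antibiotics; clinical isolates were low-passage (10 to 20 passages). MIC was read by colorimetric assay after 72 h. MBC was defined as 100% killing in liquid medium at 72 h: aliquots from vials showing no growth were diluted 1:1,000 in BSK and checked for regrowth after 3 weeks of subculture. Values are medians of three independent experiments on separate days.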

[1] = Antimicrobial activity against Borrelia burgdorferi B31 after 72 hrs by colorimetric assay; conditions: Borreliella burgdorferi; outline: as §1
Borrelia spielmanii [2] = experiment: Antimicrobial activity against Borrelia spielmanii isolate PC-Eq17 after 72 hrs by colorimetric assay; conditions: Borreliella spielmanii, isolate PC-Eq17, 72 h; outline: as §1
Staphylococcus aureus = experiment: Antimicrobial activity against Staphylococcus aureus ATCC 29213 after 72 hrs by colorimetric assay; conditions: ATCC 29213, 72 h
Outline: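 Quality-control MIC followed the CLSI method with two changes: BSK medium was used, and the antibiotic-medium preparation was preincubated for 48 h before testing. Tests were run on three different days, and the MIC reported is the median of the three.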

Borrelia afzelii [3] = experiment: Antimicrobial activity against Borrelia afzelii isolate G1039 after 72 hrs by colorimetric assay; conditions: Borreliella afzelii, isolate G1039, 72 h; outline: as §1
Borrelia afzelii [4] = experiment: Antimicrobial activity against Borrelia afzelii isolate FEM1 after 72 hrs by colorimetric assay; conditions: Borreliella afzelii, isolate FEM1, 72 h; outline: as §1
Borrelia spielmanii [5] = experiment: Antimicrobial activity against Borrelia spielmanii isolate PMew after 72 hrs by colorimetric assay; conditions: Borreliella spielmanii; outline: as §1
Borrelia = experiment: Antimicrobial activity against Borrelia clinical isolate after 72 hrs by colorimetric assay; conditions: for MIC90: Borrelia, 72 h; outline: as §1
Borrelia spielmanii [6] = experiment: Antimicrobial activity against Borrelia spielmanii isolate PMai after 72 hrs by colorimetric assay; conditions: Borreliella spielmanii; outline: as §1
[7] = Antimicrobial activity against Borrelia spielmanii A14S after 72 hrs by colorimetric assay; conditions: Borreliella spielmanii
Outline: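 Low-passage isolates (10 to 20 passages) grown in BSK medium were tested in microtiter trays precoated with lyophilized antimicrobials. MIC was read colorimetrically after 72 h. Independent experiments were run on three different days, and the MIC reported is the median of the three.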

Borrelia afzelii [8] = experiment: Antimicrobial activity against Borrelia afzelii isolate G600 after 72 hrs by colorimetric assay; conditions: Borreliella afzelii, isolate G600, 72 h; outline: as §1
Borrelia spielmanii [9] = experiment: Antimicrobial activity against Borrelia spielmanii isolate PSig2 after 72 hrs by colorimetric assay; conditions: Borreliella spielmanii, isolate PSig2, 72 h; outline: as §1
Borrelia garinii [10] = experiment: Antimicrobial activity against Borrelia garinii isolate G1 after 72 hrs by colorimetric assay; conditions: Borreliella garinii, isolate G1, 72 h; outline: as §1
Borrelia garinii [11] = experiment: Antimicrobial activity against Borrelia garinii isolate PSth after 72 hrs by colorimetric assay; conditions: Borreliella garinii; outline: as §1
Borrelia spielmanii [12] = experiment: Antimicrobial activity against Borrelia spielmanii isolate PHap after 72 hrs by colorimetric assay; conditions: Borreliella spielmanii; outline: as §1
Borrelia garinii [13] = experiment: Antimicrobial activity against Borrelia garinii isolate M2094 after 72 hrs by colorimetric assay; conditions: Borreliella garinii, isolate M2094, 72 h; outline: as §1
Borrelia spielmanii [14] = experiment: Antimicrobial activity against Borrelia spielmanii isolate PJes after 72 hrs by colorimetric assay; conditions: Borreliella spielmanii; outline: as §1
Borrelia spielmanii [15] = experiment: Antimicrobial activity against Borrelia spielmanii isolate TIsar2 after 72 hrs by colorimetric assay; conditions: Borreliella spielmanii, isolate TIsar2, 72 h; outline: as §1
Borrelia spielmanii [16] = experiment: Antimicrobial activity against Borrelia spielmanii isolate PAnz after 72 hrs by colorimetric assay; conditions: Borreliella spielmanii; outline: as §1
Borrelia spielmanii [17] = experiment: Antimicrobial activity against Borrelia spielmanii isolate TIsar3 after 72 hrs by colorimetric assay; conditions: Borreliella spielmanii, isolate TIsar3, 72 h; outline: as §1

SMILES | MBC (Borrelia burgdorferi) | MIC (Borrelia burgdorferi) | MBC [1] | MIC [1] | MBC (Borrelia spielmanii [2]) | MIC (Borrelia spielmanii [2]) | MIC (Staphylococcus aureus) | MBC (Borrelia afzelii [3]) | MIC (Borrelia afzelii [3]) | MBC (Borrelia afzelii [4]) | MIC (Borrelia afzelii [4]) | MBC (Borrelia spielmanii [5]) | MIC (Borrelia spielmanii [5]) | MBC90 (Borrelia) | MIC90 (Borrelia) | MBC (Borrelia spielmanii [6]) | MIC (Borrelia spielmanii [6]) | MBC [7] | MIC [7] | MBC (Borrelia afzelii [8]) | further results
CC[C@H]1OC(=O)[C@H](C)[C@@H](O[C@H]2C[C@@](C)(OC)[C@@H](O)[C@H](C)O2)[C@H](C)[C@@H](O[C@@H]2O[C@H](C)C[C@H](N(C)C)[C@H]2O)[C@](C)(OC)C[C@@H](C)C(=O)[C@H](C)[C@@H](O)[C@]1(C)O [CLARITHROMYCIN] | 4 µg/mL (≈ 5.35 µM) | 0.0039 µg/mL (≈ 0.00521 µM) | 2 µg/mL (≈ 2.67 µM) | 0.0079 µg/mL (≈ 0.0106 µM) | 1 µg/mL (≈ 1.34 µM) | 0.0019 µg/mL (≈ 0.00254 µM) | 0.063 µg/mL (≈ 0.0842 µM) | 1 µg/mL (≈ 1.34 µM) | 0.0039 µg/mL (≈ 0.00521 µM) | 1 µg/mL (≈ 1.34 µM) | 0.0039 µg/mL (≈ 0.00521 µM) | 1 µg/mL (≈ 1.34 µM) | 0.0079 µg/mL (≈ 0.0106 µM) | 1 µg/mL (≈ 1.34 µM) | 0.0079 µg/mL (≈ 0.0106 µM) | 0.5 µg/mL (≈ 0.668 µM) | 0.0019 µg/mL (≈ 0.00254 µM) | 1 µg/mL (≈ 1.34 µM) | 0.0039 µg/mL (≈ 0.00521 µM) | 0.5 µg/mL (≈ 0.668 µM) | MIC (Borrelia afzelii [8]): 0.0079 µg/mL (≈ 0.0106 µM); MBC (Borrelia spielmanii [9]): 1 µg/mL (≈ 1.34 µM); MIC (Borrelia spielmanii [9]): 0.0019 µg/mL (≈ 0.00254 µM); MBC (Borrelia garinii [10]): 1 µg/mL (≈ 1.34 µM); MIC (Borrelia garinii [10]): 0.0019 µg/mL (≈ 0.00254 µM); MBC (Borrelia garinii [11]): 2 µg/mL (≈ 2.67 µM); MIC (Borrelia garinii [11]): 0.0079 µg/mL (≈ 0.0106 µM); MBC (Borrelia spielmanii [12]): 0.5 µg/mL (≈ 0.668 µM); MIC (Borrelia spielmanii [12]): 0.0019 µg/mL (≈ 0.00254 µM); MBC (Borrelia garinii [13]): 1 µg/mL (≈ 1.34 µM); MIC (Borrelia garinii [13]): 0.0039 µg/mL (≈ 0.00521 µM); MBC (Borrelia spielmanii [14]): 0.5 µg/mL (≈ 0.668 µM); MIC (Borrelia spielmanii [14]): 0.0039 µg/mL (≈ 0.00521 µM); MBC (Borrelia spielmanii [15]): 0.5 µg/mL (≈ 0.668 µM); MIC (Borrelia spielmanii [15]): 0.0079 µg/mL (≈ 0.0106 µM); MBC (Borrelia spielmanii [16]): 1 µg/mL (≈ 1.34 µM); MIC (Borrelia spielmanii [16]): 0.0019 µg/mL (≈ 0.00254 µM); MBC (Borrelia spielmanii [17]): 1 µg/mL (≈ 1.34 µM); MIC (Borrelia spielmanii [17]): 0.0079 µg/mL (≈ 0.0106 µM)
C[C@H]1c2cccc(O)c2C(=O)C2=C(O)[C@]3(O)C(=O)C(C(N)=O)=C(O)[C@@H](N(C)C)[C@@H]3[C@@H](O)[C@@H]21.O [DOXYCYCLINE] | 32 µg/mL | 0.125 µg/mL | 16 µg/mL | 0.25 µg/mL | 16 µg/mL | 0.125 µg/mL | 0.25 µg/mL | 4 µg/mL | 0.125 µg/mL | 4 µg/mL | 0.125 µg/mL | 16 µg/mL | 0.5 µg/mL | 16 µg/mL | 0.25 µg/mL | 8 µg/mL | 0.125 µg/mL | 16 µg/mL | 0.125 µg/mL | 2 µg/mL | MIC (Borrelia afzelii [8]): 0.25 µg/mL; MBC (Borrelia spielmanii [9]): 8 µg/mL; MIC (Borrelia spielmanii [9]): 0.125 µg/mL; MBC (Borrelia garinii [10]): 16 µg/mL; MIC (Borrelia garinii [10]): 0.125 µg/mL; MBC (Borrelia garinii [11]): 32 µg/mL; MIC (Borrelia garinii [11]): 0.25 µg/mL; MBC (Borrelia spielmanii [12]): 16 µg/mL; MIC (Borrelia spielmanii [12]): 0.0625 µg/mL; MBC (Borrelia garinii [13]): 16 µg/mL; MIC (Borrelia garinii [13]): 0.25 µg/mL; MBC (Borrelia spielmanii [14]): 8 µg/mL; MIC (Borrelia spielmanii [14]): 0.125 µg/mL; MBC (Borrelia spielmanii [15]): 16 µg/mL; MIC (Borrelia spielmanii [15]): 0.25 µg/mL; MBC (Borrelia spielmanii [16]): 8 µg/mL; MIC (Borrelia spielmanii [16]): 0.0625 µg/mL; MBC (Borrelia spielmanii [17]): 8 µg/mL; MIC (Borrelia spielmanii [17]): 0.125 µg/mL
CC[C@H]1OC(=O)[C@H](C)[C@@H](O[C@H]2C[C@@](C)(OC)[C@@H](O)[C@H](C)O2)[C@H](C)[C@@H](O[C@@H]2O[C@H](C)C[C@H](N(C)C)[C@H]2O)[C@](C)(O)C[C@@H](C)C(=O)[C@H](C)[C@@H](O)[C@]1(C)O [ERYTHROMYCIN] | 4 µg/mL (≈ 5.45 µM) | 0.0312 µg/mL (≈ 0.0425 µM) | 4 µg/mL (≈ 5.45 µM) | 0.0312 µg/mL (≈ 0.0425 µM) | 4 µg/mL (≈ 5.45 µM) | 0.0156 µg/mL (≈ 0.0213 µM) | 0.25 µg/mL (≈ 0.341 µM) | 2 µg/mL (≈ 2.73 µM) | 0.0156 µg/mL (≈ 0.0213 µM) | 2 µg/mL (≈ 2.73 µM) | 0.0312 µg/mL (≈ 0.0425 µM) | 2 µg/mL (≈ 2.73 µM) | 0.0312 µg/mL (≈ 0.0425 µM) | 4 µg/mL (≈ 5.45 µM) | 0.0312 µg/mL (≈ 0.0425 µM) | 1 µg/mL (≈ 1.36 µM) | 0.0079 µg/mL (≈ 0.0108 µM) | 2 µg/mL (≈ 2.73 µM) | 0.0156 µg/mL (≈ 0.0213 µM) | 2 µg/mL (≈ 2.73 µM) | MIC (Borrelia afzelii [8]): 0.0312 µg/mL (≈ 0.0425 µM); MBC (Borrelia spielmanii [9]): 2 µg/mL (≈ 2.73 µM); MIC (Borrelia spielmanii [9]): 0.0079 µg/mL (≈ 0.0108 µM); MBC (Borrelia garinii [10]): 4 µg/mL (≈ 5.45 µM); MIC (Borrelia garinii [10]): 0.0156 µg/mL (≈ 0.0213 µM); MBC (Borrelia garinii [11]): 4 µg/mL (≈ 5.45 µM); MIC (Borrelia garinii [11]): 0.0312 µg/mL (≈ 0.0425 µM); MBC (Borrelia spielmanii [12]): 2 µg/mL (≈ 2.73 µM); MIC (Borrelia spielmanii [12]): 0.0079 µg/mL (≈ 0.0108 µM); MBC (Borrelia garinii [13]): 4 µg/mL (≈ 5.45 µM); MIC (Borrelia garinii [13]): 0.0312 µg/mL (≈ 0.0425 µM); MBC (Borrelia spielmanii [14]): 1 µg/mL (≈ 1.36 µM); MIC (Borrelia spielmanii [14]): 0.0156 µg/mL (≈ 0.0213 µM); MBC (Borrelia spielmanii [15]): 1 µg/mL (≈ 1.36 µM); MIC (Borrelia spielmanii [15]): 0.0312 µg/mL (≈ 0.0425 µM); MBC (Borrelia spielmanii [16]): 2 µg/mL (≈ 2.73 µM); MIC (Borrelia spielmanii [16]): 0.0079 µg/mL (≈ 0.0108 µM); MBC (Borrelia spielmanii [17]): 2 µg/mL (≈ 2.73 µM); MIC (Borrelia spielmanii [17]): 0.0312 µg/mL (≈ 0.0425 µM)
